Experimental data reported in ChEMBL document CHEMBL1914440, “Discovery of potent, selective, and orally bioavailable alkynylphenoxyacetic acid CRTH2 (DP2) receptor antagonists for the treatment of allergic inflammatory diseases” (J Med Chem, 2011).
pIC50, pKi: −log10 of the molar value. The source made the active and inactive calls. The calls are words filed in the database; no cut-off is given here.

Tests used:
[1] = Percentage unbound in rat plasma; assay type: ADME, cell-free
[2] = AUC in BALB/c mouse at 1 mg/kg, po; assay type: ADME, organism-based; parameters: dose 1 mg/kg, route oral; settings: plasma
[3] = Oral bioavailability in BALB/c mouse at 5 mg/kg by LC/MS/MS analysis; assay type: ADME, organism-based; settings: in vivo
Outline: (§1)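 Mouse PK after a 5 mg/kg oral dose.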

[4] = target: T1, Prostaglandin D2 receptor 2 (Homo sapiens, UniProt Q9Y5Y4); test: Displacement of [3H]PGD2 from human CRTH2 expressed in chinese hamster CHO cells by liquid scintillation counting; assay type: cell-based
T1 sequence (Q9Y5Y4 whole entry): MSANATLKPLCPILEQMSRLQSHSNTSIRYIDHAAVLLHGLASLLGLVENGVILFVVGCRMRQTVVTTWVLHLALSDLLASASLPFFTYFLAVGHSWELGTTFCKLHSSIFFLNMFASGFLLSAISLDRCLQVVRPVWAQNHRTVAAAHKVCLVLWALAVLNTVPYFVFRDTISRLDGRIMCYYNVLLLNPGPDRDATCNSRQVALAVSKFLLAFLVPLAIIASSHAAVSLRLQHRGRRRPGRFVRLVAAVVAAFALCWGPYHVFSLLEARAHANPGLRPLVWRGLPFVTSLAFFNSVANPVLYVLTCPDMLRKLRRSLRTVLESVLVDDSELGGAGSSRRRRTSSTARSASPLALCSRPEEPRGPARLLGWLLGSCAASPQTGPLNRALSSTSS
Outline: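 Scintillation proximity competition assay: 2–5 μg human CRTH2 cell membranes, 1.5 nM [3H]PGD2, WGA-SPA beads, 10 mM HEPES/KOH pH 7.4, 10 mM MnCl2, protease inhibitors, 1% DMSO; 90 min, room temperature, shaking. Nonspecific binding defined with 1 μM PGD2. Ki by Cheng–Prusoff, mean of ≥3 independent dose–response experiments.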

[5] = Clearance in BALB/c mouse at 5 mg/kg, po by LC/MS/MS analysis; assay type: ADME, organism-based; parameters: dose 5 mg/kg, route oral; settings: in vivo
[6] = Percentage unbound in mouse plasma; assay type: ADME, cell-free
[7] = Percentage unbound in human plasma; assay type: ADME, cell-free
[8] = target: T2, Prostaglandin D2 receptor 2 (Homo sapiens) (UniProt Q9Y5Y4); test: Partial agonist activity at human CRTH2 expressed in chinese hamster CHO cells by cellular dielectric spectroscopy relative to PGD2; assay type: functional, cell-based
T2 sequence (whole entry): T1 sequence (Q9Y5Y4 whole entry)
Outline: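 CHO-CRTH2 cells seeded at 100000/well, grown 24 h at 37 °C, washed into HBSS/10 mM HEPES pH 7.4 with 1% DMSO; impedance recorded. Agonism: compound alone, 25 min read. Antagonism: PGD2 at EC80 added to cell–compound mixture, 25 min read. Run with 0.1% BSA.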

[9] = AUC in BALB/c mouse at 5 mg/kg, po; assay type: ADME, organism-based; parameters: dose 5 mg/kg, route oral; settings: plasma; outline: as §1
[10] = Apparent permeability across human Caco2 cells at 1 uM after 2 hrs by LC/MS/MS analysis; assay type: ADME, cell-based; settings: Caco-2
[11] = Half life in BALB/c mouse at 1 mg/kg, iv by LC/MS/MS analysis; assay type: ADME, organism-based; parameters: dose 1 mg/kg, route intravenous; settings: in vivo
Mus musculus [12] = test: Antiinflammatory activity in BALB/c mouse contact hypersensitivity model assessed as inhibition of FITC-mediated ear swelling at 30 mg/kg, po administered 1 hr prior to and 7 hrs after the FITC-challenge measured 24 hrs after final dose; assay type: functional
Outline: (§2)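 Female 9-week-old BALB/c mice sensitized on days 0 and 1 with 0.5% FITC in acetone/dibutyl phthalate (sham group: vehicle only). Right ear challenged on day 6 with 0.5% FITC. Compound given by oral gavage 1 h before and 7 h after challenge. Ear thickness measured before and 24 h after challenge. Reported as mean % inhibition ± SEM.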

[13] = Half life in BALB/c mouse at 5 mg/kg, po by LC/MS/MS analysis; assay type: ADME, organism-based; parameters: dose 5 mg/kg, route oral; settings: in vivo
Mus musculus [14] = test: Antiinflammatory activity in BALB/c mouse model assessed as inhibition of ovalbumin-induced eosinophil accumulation in bronchoalveolar lavage fluid at 3 mg/kg, po administered 1 hr prior to and 7 hrs after ovalbumin challenge for 3 days measured 8 hrs after final dose by cell counting; assay type: functional; settings: Lung
Outline: (§3)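 Compound given by oral gavage 1 h before and 7 h after each challenge. BAL taken 8 h after the last challenge. Total cells counted by hemocytometer; eosinophils counted on DiffQuik-stained cytospins. Reported as mean % inhibition ± SEM.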

Mus musculus [15] = test: Antiinflammatory activity in BALB/c mouse model assessed as inhibition of ovalbumin-induced eosinophil accumulation in bronchoalveolar lavage fluid at 10 mg/kg, po administered 1 hr prior to and 7 hrs after ovalbumin challenge for 3 days measured 8 hrs after final dose by cell counting; assay type: functional; settings: Lung; outline: as §3
Mus musculus [16] = test: Antiinflammatory activity in BALB/c mouse contact hypersensitivity model assessed as inhibition of FITC-mediated ear swelling at 10 mg/kg, po administered 1 hr prior to and 7 hrs after the FITC-challenge measured 24 hrs after final dose; assay type: functional; outline: as §2
[17] = AUC in BALB/c mouse at 5 mg/kg, po by LC/MS/MS analysis; assay type: ADME, organism-based; parameters: dose 5 mg/kg, route oral; settings: plasma
[18] = Intrinsic clearance in rat liver microsomes assessed per mg of protein at 1 uM by LC/MS/MS analysis; assay type: ADME, Microsome
[19] = target: T1, Prostaglandin D2 receptor 2; test: Antagonist activity at human CRTH2 expressed in human CHO cells by cellular dielectric spectroscopy
[20] = target: T1, Prostaglandin D2 receptor 2; test: Antagonist activity human CRTH2 expressed in chinese hamster CHO cells assessed as inhibition of PGD2-induced [35S]GTPgamma binding by liquid scintillation counting; assay type: functional, cell-based
Outline: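 10 μg human CRTH2 membranes in 20 mM HEPES/KOH pH 7.4, 10 mM MgCl2, 10 μg/mL saponin, 3 μM GDP, 150 mM NaCl, 2% DMSO, 30 °C. Preincubated 10 min, then 0.15 nM [35S]GTPγS for 30 min; stopped by centrifugation. Antagonism tested against 80 nM PGD2. Nonspecific binding with 10 μM GTPγS. Run without BSA.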

Mus musculus [21] = test: Antiinflammatory activity in BALB/c mouse model assessed as inhibition of ovalbumin-induced eosinophil accumulation in bronchoalveolar lavage fluid at 30 mg/kg, po administered 1 hr prior to and 7 hrs after ovalbumin challenge for 3 days measured 8 hrs after final dose by cell counting; assay type: functional; settings: Lung; outline: as §3
[22] = Intrinsic clearance in human liver microsomes assessed per mg of protein at 1 uM by LC/MS/MS analysis; assay type: ADME, Microsome
[23] = target: T3, Prostaglandin D2 receptor 2 (Mus musculus, UniProt Q9Z2J6); test: Displacement of [3H]PGD2 from mouse CRTH2 expressed in human HEK cells by liquid scintillation counting; assay type: cell-based, HEK293
T3 sequence (Q9Z2J6 whole entry): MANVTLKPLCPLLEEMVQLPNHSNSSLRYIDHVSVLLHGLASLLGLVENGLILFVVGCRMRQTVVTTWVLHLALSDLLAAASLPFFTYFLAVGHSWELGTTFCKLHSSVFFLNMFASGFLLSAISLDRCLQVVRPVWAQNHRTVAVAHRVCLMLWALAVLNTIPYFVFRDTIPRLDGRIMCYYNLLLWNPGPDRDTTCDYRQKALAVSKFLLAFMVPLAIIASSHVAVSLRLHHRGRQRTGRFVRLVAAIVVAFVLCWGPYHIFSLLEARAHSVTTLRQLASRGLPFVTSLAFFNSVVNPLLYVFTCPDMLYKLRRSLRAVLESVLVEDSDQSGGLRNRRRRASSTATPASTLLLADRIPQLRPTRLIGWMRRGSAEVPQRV
Outline: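 Mouse CRTH2 cDNA stably expressed in HEK293(EBNA) cells (hygromycin-selected) and membranes made by nitrogen cavitation. SPA competition uses 2–5 μg membranes, 1.5 nM [3H]PGD2, HEPES/KOH pH 7.4 with 10 mM MnCl2, 1% DMSO, 90 min at room temperature. Nonspecific binding defined with 1 μM PGD2. Ki by Cheng–Prusoff, ≥3 independent experiments.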

Mus musculus [24] = test: Antiinflammatory activity in BALB/c mouse contact hypersensitivity model assessed as inhibition of FITC-mediated ear swelling at 3 mg/kg, po administered 1 hr prior to and 7 hrs after the FITC-challenge measured 24 hrs after final dose; assay type: functional; outline: as §2

CS(=O)(=O)c1ccc(Cl)c(C#Cc2cc(Cl)ccc2OCC(=O)O)c1
fraction unbound [1]: 0.003
AUC [2]: 1390 ng·h/mL
bioavailability [3]: 141%
pKi [4]: 8.46
CL/F [5]: 11.7 mL/min/kg
fraction unbound [6]: 0.025
fraction unbound [7]: 0.007

CS(=O)(=O)c1cccc(C#Cc2cc(Cl)ccc2OCC(=O)O)c1
Emax [8]: 10%
pKi [4]: 7.82

CCCS(=O)(=O)c1cccc(C#Cc2cc(C#N)ccc2OCC(=O)O)c1
Emax [8]: 30%
pKi [4]: 7.68

CS(=O)(=O)c1ccc(F)c(C#Cc2cc(Cl)ccc2OCC(=O)O)c1
Emax [8]: 10%
fraction unbound [1]: 0.011
bioavailability [3]: 24%
pKi [4]: 8.48
AUC [9]: 3240 ng·h/mL
CL/F [5]: 6.67 mL/min/kg
fraction unbound [6]: 0.054
fraction unbound [7]: 0.013

O=C(O)COc1ccc(C(F)(F)F)cc1C#Cc1ccccc1Cl
Emax [8]: 60%
pKi [4]: 7.92

CCCS(=O)(=O)c1ccc(F)c(C#Cc2cc(Cl)ccc2OCC(=O)O)c1
Papp at 2 h, 1 µM [10]: 10.8 ×10⁻⁶ cm/s
half-life [11]: 2 h
inhibition in vivo at 30 mg/kg (Mus musculus [12]): 48%
half-life [13]: 1.9 h
fraction unbound [1]: 0.004
pKi [4]: 8.47
AUC [9]: 6140 ng·h/mL
inhibition in vivo at 3 mg/kg (Mus musculus [14]): 19%
inhibition in vivo at 10 mg/kg (Mus musculus [15]): 27%
inhibition in vivo at 10 mg/kg (Mus musculus [16]): 54%
AUC [17]: 6140 ng·h/mL
microsomal CLint at 1 µM [18]: < 10 µL/min/mg
pIC50 [19]: 7.55
pIC50 [20]: 8.10
inhibition in vivo at 30 mg/kg (Mus musculus [21]): 55%
microsomal CLint at 1 µM [22]: 12 µL/min/mg
pKi [23]: 9.43
inhibition in vivo at 3 mg/kg (Mus musculus [24]): 36%
CL/F [5]: 6.67 mL/min/kg
fraction unbound [6]: 0.007
fraction unbound [7]: 0.01

CCCS(=O)(=O)c1ccc(C)c(C#Cc2cc(C#N)ccc2OCC(=O)O)c1
Activity [8]: inactive
bioavailability [3]: 24%
pKi [4]: 8.15
AUC [9]: 1370 ng·h/mL
CL/F [5]: 18.3 mL/min/kg

COCCNS(=O)(=O)c1ccc(C)c(C#Cc2cc(Cl)ccc2OCC(=O)O)c1
bioavailability [3]: 33%
pKi [4]: 8.44
AUC [9]: 831 ng·h/mL
microsomal CLint at 1 µM [18]: < 10 µL/min/mg
microsomal CLint at 1 µM [22]: < 10 µL/min/mg
CL/F [5]: 33.3 mL/min/kg

Cc1ccc(S(C)(=O)=O)cc1C#Cc1cc(Cl)ccc1OCC(=O)O
Emax [8]: 10%
fraction unbound [1]: 0.014
bioavailability [3]: 49%
pKi [4]: 8.30
AUC [9]: 1800 ng·h/mL
microsomal CLint at 1 µM [18]: 18 µL/min/mg
microsomal CLint at 1 µM [22]: 14 µL/min/mg
CL/F [5]: 23.3 mL/min/kg
fraction unbound [6]: 0.027
fraction unbound [7]: 0.017

CCCS(=O)(=O)c1cccc(C#Cc2cc(-c3ccccc3)ccc2OCC(=O)O)c1
Emax [8]: 68%
pKi [4]: 7.72
